As a reminder, the MIC is the smallest concentration in the dilution series that meets the test's criterion for growth inhibition. High values mean a less susceptible organism, low ones a more susceptible organism. As usually defined, the half-life is how long it takes for the measured level to halve. The low end stands for rapid decline, the high end for slow decline. In general, microsomal CLint refers to the capacity of the preparation to metabolise the compound, expressed as a volume cleared per time. A low value points to slow turnover.

In brackets after ≈: the same amount, converted by molar mass. Entries after “also recorded” stand apart in the source; their conditions may differ.

For one data set, the system named is P. aeruginosa PA14. Briefly: Antibiotic susceptibility. The format is cell-based, Pseudomonas aeruginosa. The method, boiled down: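 PA14 from LB agar (37 °C overnight) dispersed in MHB II to OD600 0.08–0.13, diluted 1:100 (final 5 × 10⁵ cfu/mL). Serial dilutions in PBS/20% DMSO (1 mM–1.9 μM before dilution) diluted ~1:20 into matrix at −3 h (sealed, 37 °C) or −10 min (room temperature).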

The format of data set [1] is in vitro ADME. The note with it: human blood plasma + PA14 culture supernatant, 37 °C, up to 3 h. The method, boiled down:
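PA14 grown overnight in LB at 37 °C, 180 rpm. Culture centrifuged and supernatant 0.22 μm-filtered, then mixed 1:9 with pooled LiHep human plasma. Test compound (1 mM stock, PBS pH 7.4/20% DMSO) diluted 1:20 into matrix on ice and incubated at 37 °C, 500 rpm. Samples taken at 0, 30, 60, 120 and 180 min, quenched with ice-cold MeCN containing diphenhydramine internal standard, centrifuged, then analysed by HPLC-MS.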

The format of data set [2] is in vitro ADME. The note with it: human blood plasma spiked with fresh growth medium, within 3 h.
Data set [3] can be described thus: Cleavage/stability in P. aeruginosa PA14 culture filtrate without plasma. It counts as in vitro ADME, Pseudomonas aeruginosa. The note with it: up to 24 h.
Data set [4] is described as follows: Microsomal stability assay, human. The following applies: human liver microsomes. It counts as in vitro ADME. The procedure, abridged:
(§1)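 Mouse or human liver microsomes thawed slowly on ice, then combined with test compound (from a 100 μM solution; final level not given) and 100 mM phosphate buffer. Pre-incubated 5 min at 37 °C in a water bath. Intrinsic clearance reported as μL/min/mg protein.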
In general terms: Liver microsomes are a subcellular fraction often used to study metabolism.

Data set [5] can be described thus: Microsomal stability assay, mouse. It counts as in vitro ADME. The note with it: mouse liver microsomes. The procedure, abridged:
as §1

The subject of data set [6] is A549 cells. Nature of the data set: Cell accumulation assay. It counts as cell-based, human. The note with it: for compound 2 found in cells after lysis (intracellular cleavage of prodrug): A549 cells treated with prodrug.
Data set [7] deals with A549 cells. The following applies: cytotoxicity versus antimicrobial activity.
Where [8] appears, read: Matrix 3: 10% P. aeruginosa culture supernatant in PBS, pre-incubation < 10 min.

Consider `O=C(O)c1cn(C2CC2)c2cc(N3CCNCC3)c(F)cc2c1=O` [Compound 1, Ciprofloxacin, reference compound], for which the MIC against P. aeruginosa PA14 (Pseudomonas aeruginosa, PA14, Matrix 1: PBS, pre-incubation 3 h) lay within 0.125 to 0.25 µM (≈ 0.0414 to 0.0828 µg/mL).

As to `CC(C)C[C@H](NC(=O)CNC(=O)[C@H](C)NC(=O)c1ccc(S[C@@H]2O[C@H](CO)[C@H](O)[C@H](O)[C@H]2O)cc1)C(=O)N[C@@H](C)C(=O)N1CCN(c2cc3c(cc2F)c(=O)c(C(=O)O)cn3C2CC2)CC1` [Compound 24, LecA-targeted ciprofloxacin-prodrug], the “release of native antibiotic cargo” value in data set [1] is “not fully metabolized to release their native antibiotic cargo; also recorded: not completely processed to release free ciprofloxacin”. The “release of antibiotic cargo (stability control)” value (from here on “release … (stability control)”) in data set [2] is on record as “no significant release of the antibiotic cargo was observed”.

Consider `CC(C)C[C@H](NC(=O)CNC(=O)[C@H](C)NC(=O)c1ccc(S(=O)(=O)NC[C@H]2O[C@@H](C)[C@@H](O)[C@@H](O)[C@@H]2O)cc1)C(=O)N[C@@H](C)C(=O)N1CCN(c2cc3c(cc2F)c(=O)c(C(=O)O)cn3C2CC2)CC1` [Compound 25, LecB-Targeted Ciprofloxacin-Prodrug], for which the “release of native antibiotic cargo” value in data set [1] is reported as “not fully metabolized to release their native antibiotic cargo; also recorded: not completely processed to release free ciprofloxacin”. In addition, the “release … (stability control)” value in data set [2] is reported as “no significant release of the antibiotic cargo was observed”.

As for `CC(C)C[C@H](N)C(=O)N[C@@H](C)C(=O)N[C@H]1CCN(c2cc3c(cc2F)c(=O)c(C(=O)O)cn3C2CC2)C1` [Compound 35, 7-((S)-3-((S)-2-((S)-2-Amino-4-methylpentanamido)propanamido)pyrrolidin-1-yl)-1-cyclopropyl-6-fluoro-4-oxo-1,4-dihydroquinoline-3-carboxylic Acid], in data set [3], the “release of antibiotic cargo from dipeptide conjugate” value is “only slowly released their antibiotic cargo”.

Regarding `CC(C)C[C@H](NC(=O)CNC(=O)[C@H](C)NC(=O)c1ccc(S[C@@H]2O[C@H](CO)[C@H](O)[C@H](O)[C@H]2O)cc1)C(=O)N[C@@H](C)C(=O)N[C@H]1CCN(c2cc3c(cc2F)c(=O)c(C(=O)O)cn3C2CC2)C1` [Compound 36, LecA-Targeted Aminopyrrolidine-fluoroquinolone Prodrug], the half-life at 1 h, 100 µM turned out to be 1.55 h in data set [4] and 1.67 h in data set [5]. The compound further displayed an intrinsic clearance (microsomal CLint) at 1 h, 1 µM in data set [4] of 15 µL/min/mg. Besides, the intrinsic metabolic clearance (microsomal CLint) at 1 h, 100 µM in data set [5] stood at 14 µL/min/mg. Moreover, the MIC lay in the range of 0.195 to 3.13 µM in the data set on P. aeruginosa PA14 (Matrix 3: 10% P. aeruginosa culture supernatant in PBS, pre-incubation 3 h) and 0.78 to 3.13 µM with P. aeruginosa PA14 (setting [8]). Also, the “fold decreased ability to permeate into human cells versus 2” value in the data set with A549 cells [6] (A549 cells) is on record as “up to 100 fold”. Further, the “compound 2 found in cells after lysis (intracellular cleavage of prodrug)” value in the data set on A549 cells [6] is recorded as “not detected”. For the same compound, the intracellular concentration with A549 cells [6] (A549 cells, 10 μg/mL, after 15, 30, and 60 min) lay in the range of 55 to 130 ng/mL. Further, in data set [1], the “release of native antibiotic cargo” value is “efficiently released”. In addition, the “release … (stability control)” value in data set [2] was “no significant release of the antibiotic cargo was observed”. For the same compound, in the data set with A549 cells [7], the selectivity index result is listed as “greater than 20”.

In data set [4], `CC(C)C[C@H](NC(=O)CNC(=O)[C@H](C)NC(=O)c1ccc(S(=O)(=O)NC[C@H]2O[C@@H](C)[C@@H](O)[C@@H](O)[C@@H]2O)cc1)C(=O)N[C@@H](C)C(=O)N[C@H]1CCN(c2cc3c(cc2F)c(=O)c(C(=O)O)cn3C2CC2)C1` [Compound 37, LecB-Targeted Aminopyrrolidine-FQ-Prodrug] had a half-life at 1 h, 100 µM of 2.97 h and a microsomal CLint at 1 h, 100 µM of 7.8 µL/min/mg. Moreover, in data set [5], the half-life at 1 h, 100 µM is 3.6 h and the microsomal CLint at 1 h, 1 µM was determined as 6.4 µL/min/mg. Also, the “fold decreased ability to permeate into human cells versus 2” value in the data set with A549 cells [6] (A549 cells) is on record as “up to 100 fold”. Further, in the data set with A549 cells [6], the “compound 2 found in cells after lysis (intracellular cleavage of prodrug)” value is “not detected”. Also, the “release of native antibiotic cargo” value in data set [1] is given as “efficiently released”. For the same compound, in data set [2], the “release … (stability control)” value is recorded as “no significant release of the antibiotic cargo was observed”.

With `CC(C)C[C@H](NC(=O)CNC(=O)[C@H](C)NC(=O)c1ccc(S[C@@H]2O[C@H](CO)[C@H](O)[C@H](O)[C@H]2O)cc1)C(=O)N[C@@H](C)C(=O)NC[C@@H]1CCN(c2cc3c(cc2F)c(=O)c(C(=O)O)cn3C2CC2)C1` [Compound 48, LecA-Targeted Aminomethylpyrrolidine-FQ-Prodrug], the “release of native antibiotic cargo” value in data set [1] is reported as “efficiently released”. In addition, the “release … (stability control)” value in data set [2] was “no significant release of the antibiotic cargo was observed”.

As to `CC(C)C[C@H](NC(=O)CNC(=O)[C@H](C)NC(=O)c1ccc(S(=O)(=O)NC[C@H]2O[C@@H](C)[C@@H](O)[C@@H](O)[C@@H]2O)cc1)C(=O)N[C@@H](C)C(=O)NC[C@@H]1CCN(c2cc3c(cc2F)c(=O)c(C(=O)O)cn3C2CC2)C1` [Compound 49, LecB-Targeted Aminomethylpyrrolidine-FQ-Prodrug], the minimal inhibitory concentration (MIC) with P. aeruginosa PA14 (setting [8]) was in the range of 3.13 to 6.25 µM. Besides, in data set [1], the “release of native antibiotic cargo” value is “efficiently released”. Also, in data set [2], the “release … (stability control)” value is given as “no significant release of the antibiotic cargo was observed”.

In the case of “Leu-Ala-Ciprofloxacin Conjugate [Compound 19]”, the “release of antibiotic cargo from dipeptide conjugate” value in data set [3] is recorded as “only slowly released their antibiotic cargo”.

Values taken from publication PMC9619409 (Journal of Medicinal Chemistry, 2022).
